Measured values published in ChEMBL document CHEMBL3272118, “Structure and tumor-promoting activity of analogues of anthralin (1,8-dihydroxy-9-anthrone)” (J Med Chem, 1978).
Blank lines part the entries; values can stand above or below the molecule they belong to.

Assays:
[1] = test system: Mus musculus; assay: Toxicity in ICR/Ha Swiss mouse assessed as median survival time at 80 ug administered three times a week; assay type: organism-based; conditions: in vivo
[2] = test system: Mus musculus; assay: Tumor promoting activity in ICR/Ha Swiss mouse at 80 ug administered three times a week measured for 521 days; assay type: ADME, organism-based; conditions: in vivo, 12504 h
[3] = test system: Mus musculus; assay: Tumor promoting activity in ICR/Ha Swiss mouse at 124 ug administered three times a week measured for 370 days; assay type: ADME, organism-based; conditions: in vivo, 8880 h
Procedure, shortened: (§1)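 Two-stage carcinogenesis on clipped backs of female ICR/Ha Swiss mice (8 weeks, ectromelia-vaccinated): one subcarcinogenic topical dose of 7,12-dimethylbenz[a]anthracene, then repeated skin application of test agent, dosed equimolar to anthralin except where toxicity required lower, for 370 days. Tumors >1 mm persisting ≥30 days counted; carcinomas confirmed histologically at autopsy.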

[4] = test system: Mus musculus; assay: Tumor promoting activity in ICR/Ha Swiss mouse at 80 ug administered three times a week measured for 370 days; assay type: ADME, organism-based; conditions: in vivo, 8880 h; procedure, shortened: as §1
[5] = test system: Mus musculus; assay: Tumor promoting activity in ICR/Ha Swiss mouse at 85 ug administered three times a week measured for 370 days; assay type: ADME, organism-based; conditions: in vivo, 8880 h; procedure, shortened: as §1
[6] = test system: Mus musculus; assay: Tumor promoting activity in ICR/Ha Swiss mouse at 76 ug administered three times a week measured for 370 days; assay type: ADME, organism-based; conditions: in vivo, 8880 h; procedure, shortened: as §1
[7] = test system: Mus musculus; assay: Tumor promoting activity in ICR/Ha Swiss mouse at 228 ug administered three times a week measured for 370 days; assay type: ADME, organism-based; conditions: in vivo, 8880 h; procedure, shortened: as §1
[8] = test system: Mus musculus; assay: Tumor promoting activity in ICR/Ha Swiss mouse at 300 ug administered three times a week measured for 521 days; assay type: ADME, organism-based; conditions: in vivo, 12504 h
Procedure, shortened: (§2)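 Female ICR/Ha Swiss mice, 8 weeks old, vaccinated against ectromelia, backs clipped. Repeated skin application after a single subcarcinogenic dose of 7,12-dimethylbenz[a]anthracene. Groups of twenty mice; test ran 521 days; median survival time recorded. Tumors >1 mm persisting ≥30 days counted; autopsy with histological confirmation.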

[9] = test system: Mus musculus; assay: Toxicity in ICR/Ha Swiss mouse assessed as median survival time at 300 ug administered three times a week; assay type: organism-based; conditions: in vivo; procedure, shortened: as §2
[10] = test system: Mus musculus; assay: Tumor promoting activity in ICR/Ha Swiss mouse at 75 ug administered three times a week measured for 370 days; assay type: ADME, organism-based; conditions: in vivo, 8880 h; procedure, shortened: as §1
[11] = test system: Mus musculus; assay: Tumor promoting activity in ICR/Ha Swiss mouse at 136 ug administered three times a week measured for 370 days; assay type: ADME, organism-based; conditions: in vivo, 8880 h; procedure, shortened: as §1
[12] = test system: Mus musculus; assay: Tumor promoting activity in ICR/Ha Swiss mouse at 15 ug administered three times a week measured for 370 days; assay type: ADME, organism-based; conditions: in vivo, 8880 h; procedure, shortened: as §1
[13] = Metal chelating activity of the compound assessed as stability constant of metal chelate at 2 to 9 x 10^-5 M using Mg2+; assay type: physicochemical
Procedure, shortened: (§3)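 Stability constants by the Rossotti and Rossotti spectrophotometric method in dimethyl sulfoxide: eight solutions of anthralin from 2.0×10^-5 to 9.0×10^-5 M with metal acetate at matching concentrations, spectra read 400–650 nm at 25 °C.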

[14] = Metal chelating activity of the compound assessed as stability constant of metal chelate at 2 to 9 x 10^-5 M using Zn2+; assay type: physicochemical; procedure, shortened: as §3
[15] = Metal chelating activity of the compound assessed as metal-compound complex formation using copper; assay type: physicochemical
Procedure, shortened: (§4)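 Chelates prepared by adding 0.5 molar equiv of metal acetate in anhydrous ethanol to the ligand (2.0 mmol) dissolved in warm anhydrous ethanol. Metal:ligand ratio in dimethyl sulfoxide by Job's continuous variation: ligand (DHAQ 1.0×10^-4 M or anthralin 2.0×10^-4 M) and equimolar metal acetate mixed in nine solutions at ligand mole fractions 0.1–0.9, spectra recorded 400–650 nm.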

[16] = Metal chelating activity of the compound assessed as stability constant of metal chelate at 2 to 9 x 10^-5 M using Mn2+; assay type: physicochemical; procedure, shortened: as §3
[17] = Metal chelating activity of the compound assessed as stability constant of metal chelate at 2 to 9 x 10^-5 M using Ca2+; assay type: physicochemical; procedure, shortened: as §3
[18] = Metal chelating activity of the compound assessed as stability constant of metal chelate at 2 to 9 x 10^-5 M using copper; assay type: physicochemical; procedure, shortened: as §3
[19] = Metal chelating activity of the compound assessed as stability constant of metal chelate at 1 to 4.5 x 10^-5 M using Zn2+; assay type: physicochemical
Procedure, shortened: (§5)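 Spectrophotometric method of Rossotti and Rossotti in dimethyl sulfoxide: eight solutions of DHAQ from 1.0×10^-5 to 4.5×10^-5 M with metal acetate at the same concentrations, absorption spectra recorded 400–650 nm at 25 °C, stability constants calculated from these.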

[20] = Metal chelating activity of the compound assessed as stability constant of metal chelate at 1 to 4.5 x 10^-5 M using Ca2+; assay type: physicochemical; procedure, shortened: as §5
[21] = Metal chelating activity of the compound assessed as stability constant of metal chelate at 1 to 4.5 x 10^-5 M using copper; assay type: physicochemical; procedure, shortened: as §5
[22] = Metal chelating activity of the compound assessed as metal-compound complex formation using Mg2+; assay type: physicochemical; procedure, shortened: as §4
[23] = Metal chelating activity of the compound assessed as stability constant of metal chelate at 1 to 4.5 x 10^-5 M using Mg2+; assay type: physicochemical; procedure, shortened: as §5
[24] = Metal chelating activity of the compound assessed as metal-compound complex formation using Mn2+; assay type: physicochemical; procedure, shortened: as §4
[25] = Metal chelating activity of the compound assessed as stability constant of metal chelate at 1 to 4.5 x 10^-5 M using Mn2+; assay type: physicochemical; procedure, shortened: as §5
[26] = Metal chelating activity of the compound assessed as metal-compound complex formation using zinc; assay type: physicochemical; procedure, shortened: as §4
[27] = Metal chelating activity of the compound assessed as metal-compound complex formation using Ca2+; assay type: physicochemical; procedure, shortened: as §4
[28] = test system: Mus musculus; assay: Tumor promoting activity in ICR/Ha Swiss mouse at 62 ug administered three times a week measured for 370 days; assay type: ADME, organism-based; conditions: in vivo, 8880 h
Procedure, shortened: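 Female ICR/Ha Swiss mice, ectromelia-vaccinated, started at 8 weeks, backs clipped the day before treatment. Single subcarcinogenic topical dose of 7,12-dimethylbenz[a]anthracene, then repeated skin applications at doses equimolar to the positive-control promoter, over 370 days. Tumors >1 mm persisting ≥30 days were counted cumulatively and confirmed on H&E histology at autopsy. Controls received test compound alone or no treatment.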

SMILES: O=C1c2ccccc2Cc2cccc(O)c21
MST [1]: 391 days
Activity [2]: Toxic

SMILES: CC(=O)Oc1cccc2c1C(=O)c1c(cccc1OC(C)=O)C2
Activity [3]: Toxic

SMILES: O=C1c2ccccc2Cc2ccc(O)c(O)c21
Activity [4]: Non-toxic

SMILES: O=C1c2c(O)cccc2C(O)c2cccc(O)c21
Activity [5]: Non-toxic

SMILES: CC(=O)Oc1cccc2c1C(=O)C=CC2=O
Activity [6]: Toxic

SMILES: CCCCCCCCCCCCCC(=O)Oc1cccc2c1C(=O)c1c(cccc1OC(=O)CCCCCCCCCCCCC)C2
Activity [7]: Non-toxic

SMILES: CCCCCCCCCCCCCC(=O)C1c2cccc(O)c2C(=O)c2c(O)cccc21
Activity [8]: Toxic
MST [9]: 423 days

SMILES: O=C1c2ccccc2Cc2cc(O)c(O)cc21
Activity [4]: Non-toxic

SMILES: Oc1cc2cc3ccccc3cc2cc1O
Activity [10]: Non-toxic

SMILES: Oc1cccc2cc3ccccc3cc12
MST [1]: 474 days
Activity [2]: Toxic

SMILES: Oc1cccc2cc3cccc(O)c3cc12
Activity [10]: Non-toxic

SMILES: O=C1CCCc2cc3cccc(O)c3c(O)c21
Activity [4]: Non-toxic

SMILES: Oc1cccc2c1Cc1c(O)cccc1C2
Activity [4]: Non-toxic

SMILES: CCCCCCCCCCCCCC(=O)Oc1cccc2c1C(=O)C=CC2=O
Activity [11]: Non-toxic

SMILES: CC(=O)C1c2cccc(O)c2C(=O)c2c(O)cccc21
Activity [12]: Toxic

SMILES: O=C(c1ccccc1O)c1ccccc1O [2,2'-DIHYDROXYBENZPHENONE]
Activity [10]: Non-toxic

log K [13]: 9.16
log K [14]: 9.23
Activity [15]: Active
log K [16]: 9.19
log K [17]: 9.06
log K [18]: 9.56
SMILES: O=C1c2c(O)cccc2Cc2cccc(O)c21 [ANTHRALIN]

log K [19]: 5.62
log K [20]: 10.03
log K [21]: 5.77
Activity [15]: Active
Activity [22]: Active
log K [23]: 5.53
Activity [24]: Active
log K [25]: 5.58
Activity [26]: Active
Activity [27]: Active
SMILES: O=C1c2cccc(O)c2C(=O)c2c(O)cccc21 [DANTHRON]

SMILES: O=C1C=CC(=O)c2c(O)cccc21 [JUGLONE]
Activity [28]: Toxic
